One experiment is filed under the species Oryctolagus cuniculus. The experiment is described as follows: The compound was evaluated for the inhibition of AII-induced contraction in the rabbit aorta strips. The format is functional. The gist of the method: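 Rabbit aortic rings (4 mm) in 37 °C organ baths, Krebs-Henseleit gassed O2/CO2 95/5, passive tension 2 g, isometric tension recorded; three to five antagonist concentrations, one per ring, against 3 nM AII contraction; IC50 = concentration halving AII response; mean of six experiments.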

For experiment [1], the target named is T1, Type-1 angiotensin II receptor A (Rattus norvegicus, UniProt P25095).
T1 sequence (P25095 whole entry): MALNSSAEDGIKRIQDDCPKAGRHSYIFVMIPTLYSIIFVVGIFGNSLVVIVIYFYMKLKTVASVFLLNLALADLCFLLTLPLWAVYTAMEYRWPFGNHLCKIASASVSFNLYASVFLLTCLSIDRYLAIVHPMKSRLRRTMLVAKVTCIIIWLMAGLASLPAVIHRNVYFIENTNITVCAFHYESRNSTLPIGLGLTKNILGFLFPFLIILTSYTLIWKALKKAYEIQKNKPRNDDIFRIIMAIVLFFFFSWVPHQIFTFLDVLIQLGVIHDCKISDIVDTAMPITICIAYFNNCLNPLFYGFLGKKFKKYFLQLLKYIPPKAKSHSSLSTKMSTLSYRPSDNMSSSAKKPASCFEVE
In words: The compound was evaluated for the inhibition of [125I]-Sar-AII binding to Angiotensin II receptor, type 1 from purified rat liver membranes. It is filed as cell membranes, Membrane. The gist of the method:
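Purified rat liver membranes (AT1 only), 10 μg protein/assay, competition against [125I]Sar1-AII tracer for 30 min at 30 °C in 50 mM phosphate pH 7.4, 5 mM MgCl2, 0.1 mg/mL bacitracin, 0.6% Me2SO, no BSA; triplicates; GF/C filtration; Ki via Ekins equation.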

For experiment [2], the target named is T2, Type-1 angiotensin II receptor A (Rattus norvegicus) (UniProt P25095).
T2 sequence (whole entry): T1 sequence (P25095 whole entry)
In words: The compound was evaluated for irreversible binding to [125I]Sar-AII in CHO cells expressing the Angiotensin II receptor, type 1 without UV irradiation. It is filed as cell-based. In short, it runs like this:
(§1)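 CHO cells stably expressing rat AT1A receptor in 24-well clusters; incubated 4 h at 4 °C in dark with photoactivatable ligand (nonpeptide 50 or 10 nM; peptide azido probe 10 nM) in PBS pH 7.4, 5 mM MgCl2, 0.1 mg/mL bacitracin; washed, irradiated or not 5 min at 0 °C, 254 nm; two 30-min 30 °C dissociation incubations; remaining sites titrated with 5 nM [125I]Sar1-AII, 2 h, 4 °C; % of control, triplicates.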

The target of experiment [3] is T2, Type-1 angiotensin II receptor A (Rattus norvegicus). The experiment is described as follows: The compound was evaluated for irreversible binding to [125I]Sar-AII in CHO cells expressing the Angiotensin II receptor, type 1 with UV irradiation. The format is cell-based. The gist of the method: as §1
Experiment [4] concerns the target T1, Type-1 angiotensin II receptor A. In words: The compound was evaluated for the direct binding of tritiated compound to the recombinant Angiotensin II receptor, type 1 stably expressed in CHO cells. The format is cell-based. The gist of the method:
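Intact CHO cells stably expressing rat AT1A, grown to confluence (~5 × 10^5 cells/well), incubated 4 h at 4 °C with graded tritiated ligand in PBS pH 7.4, 5 mM MgCl2, 0.1 mg/mL bacitracin, 0.6% Me2SO; nonspecific binding with excess Sar1-AII or unlabeled nonpeptide; ice-cold washes, NaOH lysis, scintillation counting; Kd by Scatchard analysis, mean of four experiments.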

Structures are written as SMILES.

Data on 7 compounds can be found in ChEMBL document CHEMBL1132464, “Specific nonpeptide photoprobes as tools for the structural study of the angiotensin II AT(1) receptor” (J Med Chem, 1999).

In the experiment filed under Oryctolagus cuniculus, `CCCCc1ncc(CNc2ccccc2C(=O)O)n1Cc1ccc(C(=O)NS(=O)(=O)c2ccccc2N=[N+]=[N-])cc1` returned an IC50 of 3.5 nM. This compound gave a Ki in experiment [1] of 1.5 nM. The Control in experiment [2] is 50%; in experiment [3], 55%.

Turning to `CCCCc1ncc(CNc2ccccc2C(=O)O)n1Cc1ccc(C(=O)O)cc1`, in the experiment filed under Oryctolagus cuniculus, the midpoint of inhibition, the IC50, lay at 3.6 nM. Moreover, the Ki in experiment [1] is 12.1 nM.

As to `[3H]c1nc(CCCC)n(Cc2ccc(C(=O)O)cc2)c1CNc1ccccc1C(=O)O`, the Kd in experiment [4] is 3.5 nM.

In the experiment listed under Oryctolagus cuniculus, `CCCCc1ncc(CNc2ccccc2C(=O)O)n1Cc1ccc(C(=O)NS(=O)(=O)c2ccccc2Cl)cc1` had an IC50 of 0.8 nM. Further, the Ki in experiment [1] is 2.5 nM.

`CCCCc1ncc(CNc2cc(N=[N+]=[N-])ccc2C(=O)O)n1Cc1ccc(C(=O)O)cc1`: in the experiment listed under Oryctolagus cuniculus, the IC50 came to 6.3 nM. In addition, in experiment [1], the Ki worked out at 22 nM. The Control came out at 91% in experiment [2] and 64% in experiment [3].

Turning to `[3H]c1ccc(S(=O)(=O)NC(=O)c2ccc(Cn3c(CNc4ccccc4C(=O)O)cnc3CCCC)cc2)c(Cl)c1`, the Kd in experiment [4] amounted to 1.3 nM.

With `[3H]c1nc(CCCC)n(Cc2ccc(C(=O)O)cc2)c1C([3H])Nc1cc(N=[N+]=[N-])ccc1C(=O)O` (stereo not given), the Kd in experiment [4] is 11.8 nM.

The term IC50 denotes the point on the concentration scale where inhibition reaches its midpoint. Read a high IC50 as weaker potency in that assay. The term Ki denotes the dissociation constant of the complex between target and ligand, obtained from inhibition or displacement. A lower Ki goes with a stronger hold on the target. One may read the Kd as the concentration at which binding is half-saturated.
